pIC50: −log10 of the molar value.
Tests used:
[1] = Inhibition of protein kinase A (PKA) in bovine heart
Method in brief: (§1)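 Kinase assay on PKA isolated from bovine heart, run by a method described earlier. Each data point was done in triplicate. IC50 values are the mean of at least two independent assays.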

Protein kinase C (PKC) = experiment: Inhibition of protein kinase C (PKC) in rat brain; type: tissue-based
Method in brief: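 PKC from rat brain was assayed by a method described earlier. Each data point was done in triplicate. IC50 is the mean of at least two independent determinations.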

[2] = Inhibition of c-AMP dependent protein kinase A (PKA) in bovine heart; method in brief: as §1

Row | pIC50 [1] | IC50 (Protein kinase C (PKC)) [µM] | pIC50 [2] | SMILES
1 | 5.34 | 0.047 | – | Cn1cc(C2=C(c3cn(CCCCCSC(=N)N)c4ccccc34)C(=O)NC2=O)c2ccccc21
2 | – | 0.34 | 4.66 | Cn1cc(C2=C(c3cn(CCO)c4ccccc34)C(=O)NC2=O)c2ccccc21
3 | – | 0.035 | 4.92 | CNCCCn1cc(C2=C(c3cn(C)c4ccccc34)C(=O)NC2=O)c2ccccc21
4 | – | 0.28 | 4.67 | Cn1cc(C2=C(c3cn(CCCCCO)c4ccccc34)C(=O)NC2=O)c2ccccc21
5 | – | 0.093 | 4.19 | Cn1cc(C2=C(c3cn(CCC[N+](C)(C)C)c4ccccc34)C(=O)NC2=O)c2ccccc21
6 | – | 0.075 | 5.28 | Cn1cc(C2=C(c3cn(CCCN)c4ccccc34)C(=O)NC2=O)c2ccccc21
7 | – | 0.13 | 4.85 | Cn1cc(C2=C(c3cn(CCCO)c4ccccc34)C(=O)NC2=O)c2ccccc21
8 | – | 0.076 | 4.98 | Cn1cc(C2=C(c3cn(CCCCCN)c4ccccc34)C(=O)NC2=O)c2ccccc21
9 | – | 0.17 | 4.74 | Cn1cc(C2=C(c3cn(CCCCO)c4ccccc34)C(=O)NC2=O)c2ccccc21
10 | 5.57 | 0.028 | – | Cn1cc(C2=C(c3cn(CCCCSC(=N)N)c4ccccc34)C(=O)NC2=O)c2ccccc21
11 | 4.92 | 0.041 | – | Cn1cc(C2=C(c3cn(CCSC(=N)N)c4ccccc34)C(=O)NC2=O)c2ccccc21
12 | – | 0.045 | 4.59 | CN(C)CCCn1cc(C2=C(c3cn(C)c4ccccc34)C(=O)NC2=O)c2ccccc21
13 | – | 0.064 | 5.05 | Cn1cc(C2=C(c3cn(CCN)c4ccccc34)C(=O)NC2=O)c2ccccc21
14 | 6.05 | 0.01 | – | Cn1cc(C2=C(c3cn(CCCSC(=N)N)c4ccccc34)C(=O)NC2=O)c2ccccc21 [BISINDOLYLMALEIMIDE IX]
15 | – | 0.019 | 5.54 | Cn1cc(C2=C(c3cn(CCCN=C(N)N)c4ccccc34)C(=O)NC2=O)c2ccccc21
16 | – | 0.055 | 5.03 | Cn1cc(C2=C(c3cn(CCCCN)c4ccccc34)C(=O)NC2=O)c2ccccc21
17 | – | 0.031 | 5.13 | Cn1cc(C2=C(c3cn(CCCCC(=N)N)c4ccccc34)C(=O)NC2=O)c2ccccc21

Row | SMILES | pIC50 [1] | IC50 (Protein kinase C (PKC)) [µM] | pIC50 [2]
18 | Cn1cc(C2=C(c3cn(CCC/N=C(\N)N[N+](=O)[O-])c4ccccc34)C(=O)NC2=O)c2ccccc21 | 5.31 | 0.026 | –

From ChEMBL document CHEMBL1126323, “Inhibitors of protein kinase C. 2. Substituted bisindolylmaleimides with improved potency and selectivity” (J Med Chem, 1992)
